Measured values reported in ChEMBL document CHEMBL1208768, “Synthesis, selective anti-Helicobacter pylori activity, and cytotoxicity of novel N-substituted-2-oxo-2H-1-benzopyran-3-carboxamides” (Bioorg Med Chem Lett, 2010).
≈ marks a conversion by molar mass, not a printed value. Calls of active or inactive are those of the source. The calls are words filed in the database; no cut-off is given here.

Columns and labels:
Klebsiella aerogenes = experiment: Antibacterial activity against Enterobacter aerogenes after 18 to 22 hrs by broth microdilution method; type: functional
Outline: (§1)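 Clinical respiratory-tract isolates from patients, subcultured for purity and identified conventionally. Broth microdilution per NCCLS in Mueller–Hinton II broth; each plate had growth controls (bacteria, no compound) and medium-only controls. Incubation 18–22 h at 35 °C. MIC taken as the lowest concentration giving complete growth inhibition by unaided eye.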

Enterobacter = experiment: Antibacterial activity against Enterobacter after 18 to 22 hrs by broth microdilution method; type: functional; outline: as §1
AGS [1] = experiment: Antiinflammatory activity in human AGS cells assessed as inhibition of IL-8 production at 5 ug/mL after 24 hrs; type: functional, cell-based
Outline: (§2)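 AGS gastric adenocarcinoma cells were grown in F-12K with 10% FBS. They were seeded at 1 × 10⁵/mL for 24 h, preincubated 1 h with compound at 5 or 0.5 µg/mL, then exposed to H. pylori.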

AGS [2] = experiment: Antiinflammatory activity in human AGS cells assessed as inhibition of IL-8 production at 0.5 ug/mL after 24 hrs; type: functional, cell-based; outline: as §2
[3] = Cytotoxicity against human EAhy926 cells assessed as cell survival at 0.5 ug/mL after 24 hrs by trypan blue exclusion assay; type: cell-based, EA.hy 926; conditions: read-out: Survival
Outline: (§3)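 EAhy cells in DMEM (high glucose) with 10% FBS, at 1 × 10⁵/mL in exponential growth and 60–70% confluent, were exposed 24 h at 37 °C to compounds from DMSO stocks (final DMSO ≤0.5%). Controls were cells alone or with DMSO, and 1 mM sodium nitroprusside as positive control. Cells were scraped, mixed 1:1 with 0.4% Trypan blue and counted on a hemocytometer by two operators. Result given as % viable cells.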

Helicobacter pylori [4] = experiment: Antibacterial activity against metronidazole-resistant Helicobacter pylori isolate 20 after 72 hrs by agar dilution method; type: functional; conditions: isolate 20, 72 h
Outline: (§4)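 H. pylori clinical isolates (ATCC 43504 control each session) stored at -80 °C and subcultured twice on Columbia agar with 10% horse serum and 0.25% yeast extract. Suspensions of 0.5 McFarland were spotted by Steer's replicator at about 5 × 10⁵ CFU/spot onto agar with twofold compound dilutions. Plates were incubated 72 h at 37 °C in 10% CO₂. MIC was the lowest concentration without visible growth.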

[5] = Cytotoxicity against human EAhy926 cells assessed as cell survival at 5 ug/mL after 24 hrs by trypan blue exclusion assay; type: cell-based, EA.hy 926; conditions: read-out: Survival; outline: as §3
Staphylococcus hominis = experiment: Antibacterial activity against Staphylococcus hominis after 18 to 22 hrs by broth microdilution method; type: functional; outline: as §1
Helicobacter pylori [6] = experiment: Antibacterial activity against metronidazole-resistant Helicobacter pylori isolate 18 after 72 hrs by agar dilution method; type: functional; conditions: isolate 18, 72 h; outline: as §4
Helicobacter pylori [7] = experiment: Antibacterial activity against metronidazole-resistant Helicobacter pylori NCTC 11637 after 72 hrs by agar dilution method; type: functional; conditions: NCTC 11637, 72 h; outline: as §4
Enterococcus faecalis = experiment: Antibacterial activity against Streptococcus faecalis after 18 to 22 hrs by broth microdilution method; type: functional; outline: as §1
Pichia kudriavzevii = experiment: Antifungal activity against Candida krusei after 24 hrs by broth microdilution method; type: functional
Outline: (§5)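 Candida isolates from respiratory-tract specimens, tested by NCCLS broth microdilution in Sabouraud dextrose broth. Serial compound dilutions inoculated to 10³/mL, with fungus-only and medium-only controls. Incubated 24 h at 37 °C. MIC was the lowest concentration with complete visible growth inhibition.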

[8] = Cytotoxicity against human EAhy926 cells assessed as cell survival at 5 ug/mL after 24 hrs by MTT assay; type: cell-based, EA.hy 926; conditions: read-out: Survival
Proteus vulgaris = experiment: Antibacterial activity against Proteus vulgaris after 18 to 22 hrs by broth microdilution method; type: functional; outline: as §1
Helicobacter pylori [9] = experiment: Antibacterial activity against metronidazole-resistant Helicobacter pylori isolate 1 after 72 hrs by agar dilution method; type: functional; conditions: isolate 1, 72 h; outline: as §4
AGS (Homo sapiens) = experiment: Cytotoxicity against human AGS cells assessed as cell survival at 50 ug/mL after 24 hrs by MTT assay
Klebsiella pneumoniae = experiment: Antibacterial activity against Klebsiella pneumoniae after 18 to 22 hrs by broth microdilution method; type: functional; outline: as §1
[10] = Cytotoxicity against human EAhy926 cells assessed as cell survival at 50 ug/mL after 24 hrs by trypan blue exclusion assay; type: cell-based, EA.hy 926; conditions: read-out: Survival; outline: as §3
[11] = test system: Staphylococcus epidermidis; experiment: Antibacterial activity against Staphylococcus epidermidis after 18 to 22 hrs by broth microdilution method; type: functional; outline: as §1
Escherichia coli = experiment: Antibacterial activity against Escherichia coli after 18 to 22 hrs by broth microdilution method; type: functional; outline: as §1
Citrobacter freundii = experiment: Antibacterial activity against Citrobacter freundii after 18 to 22 hrs by broth microdilution method; type: functional; outline: as §1
[Candida] sake = Antifungal activity against Candida sake after 24 hrs by broth microdilution method; type: functional; conditions: Fermentozyma sake; outline: as §5
Staphylococcus aureus = experiment: Antibacterial activity against Staphylococcus aureus after 18 to 22 hrs by broth microdilution method; type: functional; outline: as §1
[12] = Cytotoxicity against human EAhy926 cells assessed as cell survival at 0.5 ug/mL after 24 hrs by MTT assay; type: cell-based, EA.hy 926; conditions: read-out: Survival
Klebsiella oxytoca = experiment: Antibacterial activity against Klebsiella oxytoca after 18 to 22 hrs by broth microdilution method; type: functional; outline: as §1
[13] = Cytotoxicity against human EAhy926 cells assessed as cell survival at 0.05 ug/mL after 24 hrs by trypan blue exclusion assay; type: cell-based, EA.hy 926; conditions: read-out: Survival; outline: as §3
Helicobacter pylori [14] = experiment: Antibacterial activity against Helicobacter pylori ATCC 43504 clinical isolates after 72 hrs by agar dilution method; type: functional; conditions: ATCC 43504, 72 h
Outline: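 Agar dilution per NCCLS. Twenty clinical strains from duodenal ulcer or gastritis patients, with ATCC 43504 as control in each session, were subcultured twice on Columbia agar plus 10% horse serum and 0.25% yeast extract (72 h, 37 °C, 10% CO₂). Inoculum of 0.5 McFarland in Wilkins Chalgren broth, about 5 × 10⁵ CFU/spot by Steer's replicator. Plates held twofold compound dilutions down to 0.0039 µg/mL and were incubated 72 h at 37 °C, 10% CO₂. MIC was the lowest concentration inhibiting visible growth.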

Helicobacter pylori [15] = experiment: Antibacterial activity against metronidazole-resistant Helicobacter pylori isolate 8 after 72 hrs by agar dilution method; type: functional; conditions: isolate 8, 72 h; outline: as §4
Candida albicans = experiment: Antifungal activity against Candida albicans after 24 hrs by broth microdilution method; type: functional; outline: as §5
[16] = test system: Staphylococcus haemolyticus; experiment: Antibacterial activity against Staphylococcus haemolyticus after 18 to 22 hrs by broth microdilution method; type: functional; outline: as §1

SMILES	MIC (Klebsiella aerogenes) [µg/mL]	MIC (Enterobacter) [µg/mL]	inhibition (AGS [1])	inhibition (AGS [2])	MIC (Helicobacter pylori [4]) [µg/mL]	viability at 24 h, 5 ug/mL [5] [%]	MIC (Staphylococcus hominis) [µg/mL]	MIC (Helicobacter pylori [6]) [µg/mL]	MIC (Helicobacter pylori [7]) [µg/mL]	MIC (Enterococcus faecalis) [µg/mL]	MIC (Pichia kudriavzevii) [µg/mL]	viability at 24 h, 5 ug/mL [8] [%]	MIC (Proteus vulgaris) [µg/mL]	MIC (Helicobacter pylori [9]) [µg/mL]	MIC (Klebsiella pneumoniae) [µg/mL]	viability at 24 h, 50 ug/mL [10] [%]	MIC [11] [µg/mL]	MIC (Escherichia coli) [µg/mL]	MIC (Citrobacter freundii) [µg/mL]	MIC ([Candida] sake) [µg/mL]	other results
CCOC(=O)c1ccc(NC(=O)c2cc3cc(Br)cc(Cl)c3oc2=O)cc1	> 128	> 128	inactive	inactive	8 (≈ 17.8 µM)	71	> 128	8 (≈ 17.8 µM)	16 (≈ 35.5 µM)	> 128	> 128	75	> 128	8 (≈ 17.8 µM)	> 128	58	> 128	> 128	> 128	> 128	viability at 24 h, 0.5 ug/mL [3]: 86%; viability at 24 h, 50 ug/mL (AGS (Homo sapiens)): 64%; MIC (Staphylococcus aureus): > 128 µg/mL; viability at 24 h, 0.5 ug/mL [12]: 98%; MIC (Klebsiella oxytoca): > 128 µg/mL; viability at 24 h, 0.05 ug/mL [13]: 94%; MIC50 (Helicobacter pylori [14]): 8 µg/mL (≈ 17.8 µM); MIC90 (Helicobacter pylori [14]): 16 µg/mL (≈ 35.5 µM); MIC (Helicobacter pylori [15]): 4 µg/mL (≈ 8.88 µM); MIC (Candida albicans): > 128 µg/mL; MIC [16]: > 128 µg/mL
CCOC(=O)c1ccc(NC(=O)c2cc3cc(O)ccc3oc2=O)cc1	> 128	> 128	inactive	inactive	2 (≈ 5.66 µM)	80	> 128	8 (≈ 22.6 µM)	8 (≈ 22.6 µM)	> 128	> 128	99	> 128	4 (≈ 11.3 µM)	> 128	77	> 128	> 128	> 128	> 128	viability at 24 h, 0.5 ug/mL [3]: 83%; viability at 24 h, 50 ug/mL (AGS (Homo sapiens)): 82%; MIC (Staphylococcus aureus): > 128 µg/mL; viability at 24 h, 0.5 ug/mL [12]: 99%; MIC (Klebsiella oxytoca): > 128 µg/mL; viability at 24 h, 0.05 ug/mL [13]: 93%; MIC50 (Helicobacter pylori [14]): 4 µg/mL (≈ 11.3 µM); MIC90 (Helicobacter pylori [14]): 8 µg/mL (≈ 22.6 µM); MIC (Helicobacter pylori [15]): 2 µg/mL (≈ 5.66 µM); MIC (Candida albicans): > 128 µg/mL; MIC [16]: > 128 µg/mL
COc1ccc2oc(=O)c(C(=O)Nc3ccc(C(=O)O)cc3)cc2c1	> 128	> 128	inactive	inactive	4 (≈ 11.8 µM)	69	> 128	4 (≈ 11.8 µM)	4 (≈ 11.8 µM)	> 128	> 128	99	> 128	8 (≈ 23.6 µM)	> 128	62	> 128	> 128	> 128	> 128	MIC (Staphylococcus aureus): > 128 µg/mL; viability at 24 h, 0.5 ug/mL [12]: 99%; MIC (Klebsiella oxytoca): > 128 µg/mL; viability at 24 h, 0.05 ug/mL [13]: 85%; MIC50 (Helicobacter pylori [14]): 4 µg/mL (≈ 11.8 µM); MIC90 (Helicobacter pylori [14]): 8 µg/mL (≈ 23.6 µM); MIC (Helicobacter pylori [15]): 4 µg/mL (≈ 11.8 µM); MIC (Candida albicans): > 128 µg/mL; MIC [16]: > 128 µg/mL
